Assay results reported in ChEMBL document CHEMBL1154840, “New pyrazoles incorporating pyrazolylpyrazole moiety: synthesis, anti-HCV and antitumor activity” (Eur J Med Chem, 2010).
Values after ≈ are worked out from the molar mass of the structure shown. Active and inactive are the calls of the source. No cut-off for these calls is given here.

How the values were obtained:
[1] = target: DNA topoisomerase 2-alpha (Mus musculus) (UniProt Q01320); assay: Inhibition of mouse DNA topoisomerase 2 assessed as relaxation of supercoiled pBR322 plasmid DNA after 1 hr by electrophoresis relative to etoposide
Outline: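 Topoisomerase II was purified from P388 cells. 0.125 μg supercoiled pBR-322 DNA was incubated with 1 unit of enzyme at 30 °C for 1 h in 50 mM Tris–HCl pH 8.0, 100 mM KCl, 10 mM MgCl2, 0.5 mM DTT, 1 mM ATP and 30 μg/ml BSA. Products were resolved on 0.7% agarose in TBE and stained with ethidium bromide.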

Mus musculus [2] = assay: Toxicity in mouse Colon 38 cells xenografted C57BL/6 mouse assessed as mortality at 3 mg/kg, iv administered as a single dose; assay type: organism-based, MC-38; set-up: dose 3 mg/kg, route intravenous; details: in vivo
MC-38 [3] = assay: Growth inhibition of mouse Colon 38 cells after 72 hrs by sulforhodamine B assay relative to etoposide; assay type: functional
Outline: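 Exponentially growing cells were seeded on day 0. Graded drug concentrations were added on day 1, followed by 72 h at 37 °C. Cell number was estimated by SRB assay, with a separate day-1 count. GI50 is the concentration giving a 50% reduction in net protein increase versus control.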

[4] = Antioxidant activity against peroxynitrite-induced tyrosine nitration after 15 mins by HPLC; assay type: functional
Outline: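 Tyrosine (100 μM) was reacted with equimolar peroxynitrite and increasing compound concentrations (0–300 μM) in 100 mM phosphate buffer pH 7.4 at 37 °C for 15 min. 3-Nitrotyrosine formation was measured by reverse-phase C18 HPLC using a methanol/water/HCl and acetonitrile/water/HCl mobile phase. IC50 reported.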

Hepacivirus hominis = assay: Inhibition of HCV […] by quantitative RT-PCR
Outline: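 HCV replicon cells, 1×10^4 per well, were plated and the next day exposed to serially diluted compounds in DMEM with 2% FBS and 0.5% DMSO at 37 °C. Total RNA was extracted and HCV RNA copy number was measured by quantitative RT-PCR. Five replicates per point; MIC reported.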

[5] = system: Measles virus (SSPE virus); assay: Antiviral activity against measles virus infected in hamster brain assessed as inhibition of subacute sclerosing panencephalitis dosed intracranially by HPLC
MC-38 [6] = assay: Antitumor activity against mouse Colon 38 cells xenografted in C57BL/6 mouse assessed as tumor volume at 3 mg/kg, iv administered as a single dose; assay type: functional, organism-based; set-up: dose 3 mg/kg
Outline: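 Female C57BL/6 mice, 6 weeks old, were inoculated s.c. in the flank with about 30 mg Colon 38 tumor tissue. When tumors reached approximately 300 mm³ (day 1), mice were randomized, n = 5 per group. Compound in 5% glucose was given as a single i.v. tail-vein dose on day 1; controls received 5% glucose. Tumor volume = ([…])/2; body weight also recorded.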

[7] = system: Radical scavenging activity; assay: Antioxidant activity against DPPH radical scavenging activity after 30 mins by ELISA; assay type: functional; set-up: concentration or dose not given beside the values
Outline: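 DPPH radical scavenging. Compounds were dissolved in DMSO and serially diluted, 0.0–100 μM/ml. 10 µl was added to 90 µl of 100 µM DPPH in methanol and incubated 30 min at 37 °C in the dark. Decrease in absorbance was read at 515 nm. % reduction = [(A_B − A_A)/A_B] × 100, against a DMSO/DPPH blank. Triplicate.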

Mus musculus [8] = assay: Toxicity in mouse Colon 38 cells xenografted C57BL/6 mouse assessed as body weight change at 3 mg/kg, iv administered as a single dose; assay type: organism-based, MC-38; set-up: dose 3 mg/kg, route intravenous; details: in vivo
Outline: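 Female C57BL/6 mice, 6 weeks old, had about 30 mg of Colon 38 tumour tissue implanted s.c. in the flank. When tumours reached about 300 mm³ on day 1, mice were randomised into control and treatment groups (n = 5 each). Compound in 5% glucose was given once on day 1 by tail-vein i.v. injection; controls received 5% glucose. Body weight was tracked over subsequent days.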

Sequence of DNA topoisomerase 2-alpha (Mus musculus) (Q01320 whole entry): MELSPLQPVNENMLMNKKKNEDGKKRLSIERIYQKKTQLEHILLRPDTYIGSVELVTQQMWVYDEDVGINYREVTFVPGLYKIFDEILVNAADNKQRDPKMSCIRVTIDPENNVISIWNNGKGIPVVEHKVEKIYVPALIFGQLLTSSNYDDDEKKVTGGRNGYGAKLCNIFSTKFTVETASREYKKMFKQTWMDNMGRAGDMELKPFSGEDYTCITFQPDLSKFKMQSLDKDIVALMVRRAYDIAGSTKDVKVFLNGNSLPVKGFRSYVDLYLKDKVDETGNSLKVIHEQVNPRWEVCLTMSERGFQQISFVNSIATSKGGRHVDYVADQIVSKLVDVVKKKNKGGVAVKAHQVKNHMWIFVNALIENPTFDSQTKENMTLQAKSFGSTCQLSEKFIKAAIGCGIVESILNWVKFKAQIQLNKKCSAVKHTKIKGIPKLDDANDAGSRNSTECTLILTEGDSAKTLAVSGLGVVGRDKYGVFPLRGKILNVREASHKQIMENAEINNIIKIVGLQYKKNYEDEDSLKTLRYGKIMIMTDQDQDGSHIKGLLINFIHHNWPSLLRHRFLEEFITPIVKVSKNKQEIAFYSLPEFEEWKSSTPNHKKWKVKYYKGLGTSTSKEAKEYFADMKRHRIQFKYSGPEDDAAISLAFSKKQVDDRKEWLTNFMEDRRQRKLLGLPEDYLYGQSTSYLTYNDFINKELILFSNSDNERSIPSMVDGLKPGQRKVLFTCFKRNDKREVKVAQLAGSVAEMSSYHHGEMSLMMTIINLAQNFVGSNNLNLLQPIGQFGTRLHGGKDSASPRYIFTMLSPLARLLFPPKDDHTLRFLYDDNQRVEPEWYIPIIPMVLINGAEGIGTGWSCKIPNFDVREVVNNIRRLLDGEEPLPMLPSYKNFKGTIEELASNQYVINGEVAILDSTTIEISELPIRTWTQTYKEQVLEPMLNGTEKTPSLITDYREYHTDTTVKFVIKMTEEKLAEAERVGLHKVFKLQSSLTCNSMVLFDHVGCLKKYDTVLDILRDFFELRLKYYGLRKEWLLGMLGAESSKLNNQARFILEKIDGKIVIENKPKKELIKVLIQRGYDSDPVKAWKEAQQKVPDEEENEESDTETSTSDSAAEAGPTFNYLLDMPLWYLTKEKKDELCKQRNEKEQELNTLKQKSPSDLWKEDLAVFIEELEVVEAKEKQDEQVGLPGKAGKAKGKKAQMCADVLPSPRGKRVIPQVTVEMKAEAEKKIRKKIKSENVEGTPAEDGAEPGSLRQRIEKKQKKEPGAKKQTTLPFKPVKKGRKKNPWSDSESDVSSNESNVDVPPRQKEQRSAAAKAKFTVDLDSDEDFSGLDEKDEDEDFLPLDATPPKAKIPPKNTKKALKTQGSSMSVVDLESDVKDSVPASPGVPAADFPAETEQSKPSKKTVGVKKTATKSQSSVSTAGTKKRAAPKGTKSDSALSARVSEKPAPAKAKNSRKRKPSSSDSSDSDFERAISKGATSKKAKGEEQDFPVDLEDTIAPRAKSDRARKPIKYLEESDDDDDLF

SMILES | Ratio [1] | Activity (Mus musculus [2]) | RatioGI50 (MC-38 [3]) | IC50 [4] [µM] | MIC (Hepacivirus hominis) [µg/mL] | MIC [5] [µg/mL] | Activity (MC-38 [6]) | Activity [7] [%] | Activity (Mus musculus [8])
CC(=O)c1nn(-c2ccccc2)cc1C(=O)c1nn(-c2ccccc2)cc1C(=O)c1nn(-c2ccc(Cl)cc2)cc1C(=O)c1ccccc1 | 196 | Non-toxic | 196.1 | 35.1 | 0.151 (≈ 0.227 µM) | 3.2 (≈ 4.81 µM) | Active | 96.1 | Non-toxic
CC(=O)c1nn(-c2ccccc2)cc1C(=O)c1nn(-c2ccccc2)cc1C(=O)c1nn(-c2ccc(C)cc2)cc1C(=O)c1ccccc1 | 261 | Non-toxic | 260.6 | 34 | 0.149 (≈ 0.231 µM) | 3.12 (≈ 4.84 µM) | Active | 96.9 | Non-toxic
CC(=O)c1nn(-c2ccccc2)cc1C(=O)c1nn(-c2ccc(C)cc2)cc1C(=O)c1ccccc1 | 38.4 | Non-toxic | 38.46 | 44.1 | 0.322 (≈ 0.679 µM) | 4.12 (≈ 8.68 µM) | Active | 94 | Non-toxic
CC(=O)c1nn(-c2ccc([N+](=O)[O-])cc2)cc1C(=O)c1ccccc1 | 261 | Non-toxic | 260.9 | 31.5 | 0.144 (≈ 0.429 µM) | 3.09 (≈ 9.21 µM) | Active | 98.2 | Non-toxic
CC(=O)c1nn(-c2ccccc2)cc1C(=O)c1ccccc1 | 168 | Non-toxic | 168.5 | 39.5 | 0.162 (≈ 0.558 µM) | 3.62 (≈ 12.5 µM) | Active | 95.2 | Non-toxic
Cc1ccc(-n2cc(C(=O)c3ccccc3)c(C(=O)c3cn(-c4ccccc4)nc3C(=O)/C=C/N(C)C)n2)cc1 | 150 | Non-toxic | 150 | 42.2 | 0.181 (≈ 0.342 µM) | 3.82 (≈ 7.21 µM) | Active | 94.9 | Non-toxic
Cc1c(C)c2c(c(C)c1O)CCC(C)(C(=O)O)O2 (centres undefined) [TROLOX] |  |  |  | 58.4 |  |  |  |  | 
CN(C)/C=C/C(=O)c1nn(-c2ccccc2)cc1C(=O)c1nn(-c2ccc(Cl)cc2)cc1C(=O)c1ccccc1 | 37.9 | Non-toxic | 37.97 | 44.6 | 0.323 (≈ 0.587 µM) | 4.15 (≈ 7.55 µM) | Active | 93 | Non-toxic
CN(C)/C=C/C(=O)c1nn(-c2ccccc2)cc1C(=O)c1ccccc1 | 136 | Non-toxic | 136.4 | 44 | 0.32 (≈ 0.926 µM) | 4 (≈ 11.6 µM) | Active | 94.5 | Non-toxic
CC(=O)c1nn(-c2ccc(C)cc2)cc1C(=O)c1ccccc1 | 189 | Non-toxic | 188.7 | 37.8 | 0.159 (≈ 0.522 µM) | 3.42 (≈ 11.3 µM) | Active | 95.8 | Non-toxic
CC(=O)c1nn(-c2ccccc2)cc1C(=O)c1nn(-c2ccc(Cl)cc2)cc1C(=O)c1ccccc1 | 261 | Non-toxic | 260.9 | 32.2 | 0.147 (≈ 0.297 µM) | 3.11 (≈ 6.29 µM) | Active | 97.7 | Non-toxic
O=C1O[C@H]([C@@H](O)CO)C(O)=C1O |  |  |  |  |  |  |  | 79 | 
CC(=O)c1nn(-c2ccccc2)cc1C(=O)c1nn(-c2ccc([N+](=O)[O-])cc2)cc1C(=O)c1ccccc1 | 195 | Non-toxic | 194.8 | 36.6 | 0.155 (≈ 0.307 µM) | 3.22 (≈ 6.36 µM) | Active | 96 | Non-toxic
CC(=O)c1nn(-c2ccc(Cl)cc2)cc1C(=O)c1ccccc1 | 178 |  | 178.6 | 38.1 | 0.161 (≈ 0.496 µM) | 3.52 (≈ 10.8 µM) |  | 95.5 | 
CN(C)/C=C/C(=O)c1nn(-c2ccccc2)cc1C(=O)c1nn(-c2ccccc2)cc1C(=O)c1ccccc1 | 143 | Non-toxic | 142.9 | 44 | 0.291 (≈ 0.564 µM) | 3.99 (≈ 7.74 µM) | Active | 94.7 | Non-toxic
Cc1ccc(-n2cc(C(=O)c3ccccc3)c(C(=O)/C=C/N(C)C)n2)cc1 | 260 | Non-toxic | 260.4 | 34.2 | 0.15 (≈ 0.417 µM) | 3.18 (≈ 8.84 µM) | Active | 96.6 | Non-toxic
CC(=O)c1nn(-c2ccccc2)cc1C(=O)c1nn(-c2ccccc2)cc1C(=O)c1nn(-c2ccccc2)cc1C(=O)c1ccccc1 | 151 | Non-toxic | 150.8 | 42.1 | 0.171 (≈ 0.271 µM) | 3.71 (≈ 5.89 µM) | Active | 95 | Non-toxic
